Data published in article PMC11742495 (Breast Cancer Research : BCR, 2025).
Where a chain is given by its changes, count along the chain named. Where two headings read alike, the source gives them in different places. Values belong to the compound of their own block, whether it stands above or below them.

Columns and labels:
[1] = cited from earlier work
[2] = tested on: heterozygous, luciferase-tagged Y537S ESR1 MCF7 xenograft; test: Comparative murine xenograft study T6I-29-1A vs ICI; assay type: in vivo, NOD/SCID mice
endometrium = test: Uterine SERM agonist study; assay type: in vivo, BALB/c mice; conditions: ovariectomized mice, three days of treatment, with and without E2
Summary of the method: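 Adult ovariectomized BALB/c mice were randomized to 8 groups and dosed once daily for 3 consecutive days. Treatments: vehicle (0.2% Tween 80/0.5% CMC); E2 (0.1 mL of 0.1 µg/mL in 95% cottonseed oil/5% ethanol); test compound 50 mg/kg orally; reference SERM 50 mg/kg in vehicle; reference SERD 25 mg/kg in cottonseed oil/ethanol. Each active arm was run ± E2. Uteri were weighed, formalin-fixed, embedded and H&E-stained.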

[3] = target: T1, Y537S ERα-SRC3 interaction (Homo sapiens, UniProt P03372, Y537S); test: cell-based; assay type: cell-based; conditions: for IC50: 1 nM E2, 48 h
T1 sequence (P03372 1-595 Y537S): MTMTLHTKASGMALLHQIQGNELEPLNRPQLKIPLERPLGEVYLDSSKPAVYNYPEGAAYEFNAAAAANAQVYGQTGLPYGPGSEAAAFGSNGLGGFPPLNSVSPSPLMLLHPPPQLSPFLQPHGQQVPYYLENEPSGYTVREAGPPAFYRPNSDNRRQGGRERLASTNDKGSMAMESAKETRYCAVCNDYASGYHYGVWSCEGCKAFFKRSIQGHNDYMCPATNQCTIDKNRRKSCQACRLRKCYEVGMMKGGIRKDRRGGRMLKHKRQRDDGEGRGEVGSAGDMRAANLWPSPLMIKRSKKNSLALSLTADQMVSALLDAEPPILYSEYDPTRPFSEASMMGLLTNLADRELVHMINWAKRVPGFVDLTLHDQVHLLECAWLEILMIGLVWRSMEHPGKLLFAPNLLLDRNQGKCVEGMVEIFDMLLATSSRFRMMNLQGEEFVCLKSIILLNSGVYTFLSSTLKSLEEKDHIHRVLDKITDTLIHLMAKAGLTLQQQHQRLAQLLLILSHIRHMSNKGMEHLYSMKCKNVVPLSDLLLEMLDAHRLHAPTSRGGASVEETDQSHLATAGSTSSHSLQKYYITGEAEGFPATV

WT ERα-SRC3 interaction = target: T2, WT ERα-SRC3 interaction (Homo sapiens, UniProt P03372); test: cell-based; conditions: 1 nM E2, 48 h
T2 sequence (P03372 1-595): T1 sequence (P03372 1-595 Y537S) with S537Y

[4] = 25 mg/kg, T6I-29-1A IP five times per week, ICI SC once per week, vs vehicle
[5] = difference between WT-SRC3 and Y537S-SRC3

Structure (SMILES): CC/C(=C(\c1ccccc1)c1ccc(OCCN(C)C)cc1)c1ccccc1 [tamoxifen]
protein binding [1]: greater than 98%

Structure (SMILES): C[C@]12CC[C@@H]3c4ccc(O)cc4C[C@@H](CCCCCCCCC[S+]([O-])CCCC(F)(F)C(F)(F)F)[C@H]3[C@@H]1CC[C@@H]2O (stereo partly shown) [ICI, fulvestrant]
tumor bioluminescent signal (IVIS) vs vehicle ([2]; 25 mg/kg SC once per week): no significant difference in bioluminescent signal
final uterine weights ([2]; 25 mg/kg, T6I-29-1A IP five times per week, ICI SC once per week): significantly decreased final uterine weights
survival [2, 4]: significantly prolonged
tumor growth (digital caliper) [2, 4]: significantly blunted tumor growth
ER target gene expression in tumors (RT-qPCR) ([2]; no significance noted): heightened
endometrium thickness (endometrium): diminished the thickness

ΔIC50 [3]: 44.67
Structure (SMILES): C[C@@H]1Cc2c(ccc3[nH]ncc23)[C@@H](c2ccc(NC3CN(CCCF)C3)cn2)N1CC(F)(F)F [Cam, camizestrant]

ΔIC50 [3, 5]: 3560.03
Structure (SMILES): CCNCCc1ccc(CN(CC)c2cc(OC)ccc2[C@@H]2CCc3cc(O)ccc3C2)cc1 [Rad1901, elacestrant]

endometrium thickness (endometrium): significantly increased width
Structure (SMILES): CC/C(=C(\c1ccc(O)cc1)c1ccc(OCCN(C)C)cc1)c1ccccc1 [Compound 4OHT, 4-hydroxytamoxifen]

Structure (SMILES): C[C@@H]1Cc2c([nH]c3ccccc23)[C@@H](c2c(F)cc(NC3CN(CCCF)C3)cc2F)N1CC(F)(F)CO [Gir, giredestrant]
IC50 (WT ERα-SRC3 interaction; WT-SRC3 IC50 ± StDev): 0.68 ± 0.25 nM
IC50 (WT ERα-SRC3 interaction; WT-SRC3 Log(IC50) ± StDev): 0.676 nM
IC50 ([3]; Y537S-SRC3 IC50 ± StDev): 47.6 ± 11.4 nM
IC50 ([3]; Y537S-SRC3 Log(IC50) ± StDev): 47.9 nM
ΔIC50 [3, 5]: 46.95

ΔIC50 [3, 5]: 9.59
Structure (SMILES): Oc1ccc2c(c1)CC[C@H](c1ccccc1)[C@@H]2c1ccc(OCCN2CCCC2)cc1 [Laso, lasofoxifene]
